Test results published in ChEMBL document CHEMBL1130143, “Probes for narcotic receptor-mediated phenomena. 25. Synthesis and evaluation of N-alkyl-substituted (alpha-piperazinylbenzyl)benzamides as novel, highly selective delta opioid receptor agonists” (J Med Chem, 1997).
pIC50: −log10 of the molar value.

What was measured:
[1] = target: Kappa-type opioid receptor (Cavia porcellus, UniProt P41144); assay: Binding affinity for Opioid receptor kappa 1 by the inhibition of binding of [3H]U-69593 in guinea pig brain membranes.; assay type: cell membranes
In short: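 Guinea pig brain membranes, first depleted of μ and δ sites by pretreatment with irreversible ligands BIT and FIT. Nonspecific binding from 1 μM U69,593. Nine concentrations, run twice. IC50 reported.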

[2] = target: Mu-type opioid receptor (Rattus norvegicus, UniProt P33535); assay: Binding affinity for Opioid receptor mu 1 by the inhibition of binding of [3H]DAMGO in rat brain membranes.; assay type: cell membranes
In short: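 Rat brain membranes with [³H]DAMGO at 1-3 nM, incubated 4 h at 25 °C in 50 mM Tris-HCl pH 7.4 plus protease inhibitor cocktail. Nonspecific binding measured with 20 μM levallorphan. Radioligand displaced by nine drug concentrations, in two runs. Drugs diluted in 10 mM Tris-HCl pH 7.4 containing 1 mg/mL BSA. IC50 reported.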

[3] = species on record: Cavia porcellus; assay: Binding affinity ratio of kappa opioid receptor (guinea pig brain membranes) with respect to delta opioid receptor( rat brain membranes); assay type: cell membranes; conditions: Membrane
In short: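 Ratio of IC50 from [³H]U69,593 binding to μ/δ-depleted guinea pig brain membranes over IC50 from [³H]DADLE binding to rat brain membranes (μ sites blocked with 100 nM DAMGO). Both assays run at 25 °C in Tris-HCl pH 7.4, nine concentrations, run twice.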

[4] = target: Delta-type opioid receptor (Rattus norvegicus, UniProt P33533); assay: Binding affinity for Opioid receptor delta 1 by the inhibition of binding of [3H]DADAL in rat brain membranes.; assay type: cell membranes
In short: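 Rat brain membranes labelled with [³H]DADLE at 1.7-2.5 nM. Incubation 3-4 h at 25 °C in Tris-HCl pH 7.4 with 100 mM choline chloride, 3 mM MnCl₂, protease inhibitor cocktail and 100 nM DAMGO to block μ sites. Nonspecific binding defined with 20 μM levallorphan. Nine test concentrations, run twice. IC50 reported.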

[5] = target: Opioid receptors; mu & delta (Rattus norvegicus) (UniProt P33533+P33535); assay: Binding affinity ratio on mu opioid receptor( rat brain membranes) with respect to delta opioid receptor (rat brain membranes)
In short: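 Ratio of IC50 from [³H]DAMGO binding to rat brain membranes over IC50 from [³H]DADLE binding to rat brain membranes (μ sites blocked with 100 nM DAMGO). Both assays run at 25 °C in Tris-HCl pH 7.4, nine concentrations, run twice.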

[6] = target: Mu-type opioid receptor (Homo sapiens, UniProt P35372); assay: Binding affinity for micro receptors by the inhibition of binding of [3H]DAMGO to Opioid receptor mu 1 in human cloned receptors.
In short: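 Crude membranes from B82 mouse fibroblasts stably expressing human μ receptor, with 1.0 nM [³H]DAMGO. Samples incubated 3 h at 25 °C; nonspecific binding from 10 μM naltrexone; 10 inhibitor concentrations, with totals in duplicate. Filtered on PEI-treated glass-fiber filters, washed with cold saline, scintillation counted. IC50 by nonlinear regression.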

[7] = target: Delta-type opioid receptor (Homo sapiens, UniProt P41143); assay: Binding affinity for Opioid receptor delta 1 by the inhibition of binding of [3H]-p-DPDPE human cloned receptors.
In short: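 Crude membranes from CHO cells stably expressing human δ receptor, with 0.75 nM [³H]-p-Cl-DPDPE. Samples incubated 3 h at 25 °C; nonspecific binding from 10 μM naltrexone; 10 inhibitor concentrations, with totals in duplicate. Filtered on PEI-treated glass-fiber filters, washed with cold saline, scintillation counted. IC50 by nonlinear regression.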

[8] = target: Opioid receptors; mu & delta (Homo sapiens) (UniProt P41143+P35372); assay: Relative binding affinity to mu and delta opioid receptors; assay type: protein assay
Sequence of Opioid receptors; mu & delta (Homo sapiens) (P35372 whole entry, looked up): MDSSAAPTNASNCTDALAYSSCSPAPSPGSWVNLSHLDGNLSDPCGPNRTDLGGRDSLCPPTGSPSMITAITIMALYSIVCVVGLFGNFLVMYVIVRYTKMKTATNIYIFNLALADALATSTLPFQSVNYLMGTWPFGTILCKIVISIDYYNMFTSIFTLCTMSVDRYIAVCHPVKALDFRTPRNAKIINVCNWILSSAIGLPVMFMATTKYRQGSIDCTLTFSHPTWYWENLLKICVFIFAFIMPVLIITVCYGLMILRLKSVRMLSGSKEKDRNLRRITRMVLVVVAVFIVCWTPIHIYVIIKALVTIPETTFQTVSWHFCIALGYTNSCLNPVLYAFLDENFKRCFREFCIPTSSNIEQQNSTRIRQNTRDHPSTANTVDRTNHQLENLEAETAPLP
Sequence of Opioid receptors; mu & delta (Homo sapiens) (P41143 whole entry, looked up): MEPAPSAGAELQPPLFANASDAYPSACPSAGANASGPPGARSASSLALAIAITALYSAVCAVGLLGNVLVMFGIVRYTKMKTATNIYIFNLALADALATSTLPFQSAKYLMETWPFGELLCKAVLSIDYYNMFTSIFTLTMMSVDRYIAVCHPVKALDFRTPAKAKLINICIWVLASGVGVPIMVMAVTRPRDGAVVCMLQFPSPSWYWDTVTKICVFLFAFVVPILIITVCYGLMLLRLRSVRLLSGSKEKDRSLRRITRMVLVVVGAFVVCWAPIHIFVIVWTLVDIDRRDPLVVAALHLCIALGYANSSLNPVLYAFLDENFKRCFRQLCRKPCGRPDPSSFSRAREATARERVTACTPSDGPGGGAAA

Sequence of Delta-type opioid receptor (Homo sapiens, UniProt P41143) (P41143 whole entry): as the sequence (P41143 whole entry, looked up) above
Sequence of Mu-type opioid receptor (Homo sapiens, UniProt P35372) (P35372 whole entry): as the sequence (P35372 whole entry, looked up) above
Sequence of Mu-type opioid receptor (Rattus norvegicus, UniProt P33535) (P33535 whole entry): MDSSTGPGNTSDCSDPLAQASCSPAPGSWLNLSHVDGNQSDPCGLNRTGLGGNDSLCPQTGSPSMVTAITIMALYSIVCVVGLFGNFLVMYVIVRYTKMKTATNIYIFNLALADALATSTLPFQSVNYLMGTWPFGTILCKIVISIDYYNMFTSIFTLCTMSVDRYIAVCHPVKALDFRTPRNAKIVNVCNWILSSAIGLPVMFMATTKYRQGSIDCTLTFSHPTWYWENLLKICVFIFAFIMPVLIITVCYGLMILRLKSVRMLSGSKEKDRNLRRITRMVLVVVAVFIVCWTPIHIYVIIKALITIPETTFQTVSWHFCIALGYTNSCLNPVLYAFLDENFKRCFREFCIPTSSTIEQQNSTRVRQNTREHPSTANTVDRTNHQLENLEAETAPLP
Sequence of Kappa-type opioid receptor (P41144 whole entry): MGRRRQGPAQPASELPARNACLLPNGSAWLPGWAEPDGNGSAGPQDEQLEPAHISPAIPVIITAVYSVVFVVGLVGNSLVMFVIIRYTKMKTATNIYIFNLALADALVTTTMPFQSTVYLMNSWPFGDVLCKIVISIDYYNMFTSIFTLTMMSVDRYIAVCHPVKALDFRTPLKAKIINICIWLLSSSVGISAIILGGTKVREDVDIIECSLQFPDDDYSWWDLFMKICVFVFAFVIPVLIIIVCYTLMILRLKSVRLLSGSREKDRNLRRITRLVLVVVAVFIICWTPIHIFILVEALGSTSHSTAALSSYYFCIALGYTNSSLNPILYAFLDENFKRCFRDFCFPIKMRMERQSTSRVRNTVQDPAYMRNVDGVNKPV
Sequence of Opioid receptors; mu & delta (Rattus norvegicus) (P33533 whole entry, looked up): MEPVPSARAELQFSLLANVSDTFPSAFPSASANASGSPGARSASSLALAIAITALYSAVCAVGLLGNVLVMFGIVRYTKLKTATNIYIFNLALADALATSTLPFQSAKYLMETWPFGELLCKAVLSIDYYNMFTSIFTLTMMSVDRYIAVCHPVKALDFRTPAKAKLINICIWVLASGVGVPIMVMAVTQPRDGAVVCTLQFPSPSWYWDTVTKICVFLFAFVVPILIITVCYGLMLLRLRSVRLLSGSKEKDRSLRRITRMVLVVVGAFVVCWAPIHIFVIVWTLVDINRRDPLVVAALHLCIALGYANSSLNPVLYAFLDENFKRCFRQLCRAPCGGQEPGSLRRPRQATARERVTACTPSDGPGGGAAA
Sequence of Opioid receptors; mu & delta (Rattus norvegicus) (P33535 whole entry, looked up): as the sequence (P33535 whole entry) above
Sequence of Delta-type opioid receptor (Rattus norvegicus, UniProt P33533) (P33533 whole entry): as the sequence (P33533 whole entry, looked up) above

Structure (SMILES) | pIC50 [1] | pIC50 [2] | Ratio [3] | pIC50 [4] | Ratio [5] | pIC50 [6] | pIC50 [7] | Mu/delta ratio [8]
C=CCN1C[C@H](C)N([C@@H](c2ccc(C(=O)N(CCCC)CCCC)cc2)c2cccc(OC)c2)C[C@H]1C | < 5.60 | < 5.60 | > 5.5 | 6.89 | > 5.5 |  |  | 
C=CCN1C[C@H](C)N([C@@H](c2ccc(C(=O)N3CCCCCC3)cc2)c2cccc(OC)c2)C[C@H]1C | < 5.60 | < 5.60 | > 81 | 6.91 | > 20 |  |  | 
C=CCN1C[C@H](C)N([C@H](c2ccc(C(=O)N3CCCCC3)cc2)c2cccc(OC)c2)C[C@H]1C | < 5.00 | < 5.60 | > 684 | 7.84 | > 171 | 5.22 | 7.42 | 158
C=CCN1C[C@H](C)N([C@H](c2ccc(C(=O)N(C)C)cc2)c2cccc(OC)c2)C[C@H]1C | < 5.00 | 5.49 | > 2080 | 8.32 | 679 | 5.01 | 7.74 | 540
C=CCN1C[C@H](C)N([C@@H](c2ccc(C(=O)NCC)cc2)c2cccc(OC)c2)C[C@H]1C | 5.79 | 6.77 | 48 | 7.46 | 4.9 |  |  | 
C=CCN1C[C@H](C)N([C@H](c2ccc(C(=O)N(CC)CC)cc2)c2cccc(OC)c2)C[C@H]1C [SNC-80] | 5.15 |  |  |  |  |  |  | 
C=CCN1C[C@H](C)N([C@H](c2ccc(C(=O)N(C)CC)cc2)c2cccc(OC)c2)C[C@H]1C | < 5.00 | 5.13 | > 2380 | 8.38 | 1760 | 4.92 | 8.10 | 1510
C=CCN1C[C@H](C)N([C@H](c2ccc(C(=O)NC(C)(C)C)cc2)c2cccc(OC)c2)C[C@H]1C | < 5.60 | < 5.60 | > 8.9 | 6.55 | > 8.9 |  |  | 
C=CCN1C[C@H](C)N([C@@H](c2ccc(C(=O)N(C(C)C)C(C)C)cc2)c2cccc(OC)c2)C[C@H]1C | < 5.60 | < 5.60 | > 7.3 | 6.46 | > 7.3 |  |  | 
C=CCN1C[C@H](C)N([C@@H](c2ccc(C(N)=O)cc2)c2cccc(OC)c2)C[C@H]1C | < 5.60 | < 5.60 | > 6.4 | 6.41 | > 6.4 |  |  | 
C=CCN1C[C@H](C)N([C@H](c2ccc(C(=O)N3CCCC3)cc2)c2cccc(OC)c2)C[C@H]1C | < 5.00 | < 5.60 | > 552 | 7.74 | > 138 | 5.21 | 7.58 | 233
C=CCN1C[C@H](C)N([C@@H](c2ccc(C(=O)N3CCCCC3)cc2)c2cccc(OC)c2)C[C@H]1C | < 5.00 | < 5.60 | > 22 | 6.35 | > 5.5 |  |  | 
C=CCN1C[C@H](C)N([C@H](c2ccc(C(=O)NC(CC)CC)cc2)c2cccc(OC)c2)C[C@H]1C | < 5.60 | < 5.60 | > 14 | 6.75 | > 14 |  |  | 
C=CCN1C[C@H](C)N([C@H](c2ccc(C(=O)N(C(C)C)C(C)C)cc2)c2cccc(OC)c2)C[C@H]1C | < 5.60 | < 5.60 | > 352 | 8.15 | > 352 | 5.17 | 8.30 | 1370
C=CCN1C[C@H](C)N([C@@H](c2ccc(C(=O)N(CC)CCCC)cc2)c2cccc(OC)c2)C[C@H]1C | < 5.00 | 5.23 | > 66 | 6.82 | 39 |  |  | 
C=CCN1C[C@H](C)N([C@H](c2ccc(C(=O)N(CCCC)CCCC)cc2)c2cccc(OC)c2)C[C@H]1C | < 5.60 | < 5.60 | > 71 | 7.46 | > 71 |  |  | 
C=CCN1C[C@H](C)N([C@@H](c2ccc(C(=O)N(CCC)CCC)cc2)c2cccc(OC)c2)C[C@H]1C | < 5.00 | 5.36 | > 65 | 6.82 | 28 |  |  | 
C=CCN1C[C@H](C)N([C@@H](c2ccc(C(=O)N3CCCC3)cc2)c2cccc(OC)c2)C[C@H]1C | < 5.00 | < 5.60 | > 38 | 6.58 | > 9.4 |  |  | 
C=CCN1C[C@H](C)N([C@H](c2ccc(C(N)=O)cc2)c2cccc(OC)c2)C[C@H]1C | < 5.60 | < 5.60 | > 5.5 | 6.35 | > 5.5 |  |  | 
C=CCN1C[C@H](C)N([C@H](c2ccc(C(=O)N(CC)CCCC)cc2)c2cccc(OC)c2)C[C@H]1C | < 5.00 | 5.72 | > 1520 | 8.18 | 286 | 5.48 | 7.99 | 327
C=CCN1C[C@H](C)N([C@H](c2ccc(C(=O)N(CCC)CCC)cc2)c2cccc(OC)c2)C[C@H]1C | < 5.00 | 5.40 | > 763 | 7.88 | 305 | 5.22 | 8.12 | 811
C=CCN1C[C@H](C)N([C@@H](c2ccc(C(=O)N(C)CC)cc2)c2cccc(OC)c2)C[C@H]1C | < 5.60 | < 5.60 | > 41 | 7.22 | > 41 |  |  | 
C=CCN1C[C@H](C)N([C@H](c2ccc(C(=O)N3CCCCCC3)cc2)c2cccc(OC)c2)C[C@H]1C | < 5.00 | < 5.60 | > 1220 | 8.09 | > 305 | 5.35 | 7.89 | 344
C=CCN1C[C@H](C)N([C@@H](c2ccc(C(=O)N(C)C)cc2)c2cccc(OC)c2)C[C@H]1C | < 5.60 | < 5.60 | > 11 | 6.63 | > 11 |  |  | 
